Molecules are shown by their SMILES.

Sequence of Cytochrome P450 2C19 (P33261 whole entry): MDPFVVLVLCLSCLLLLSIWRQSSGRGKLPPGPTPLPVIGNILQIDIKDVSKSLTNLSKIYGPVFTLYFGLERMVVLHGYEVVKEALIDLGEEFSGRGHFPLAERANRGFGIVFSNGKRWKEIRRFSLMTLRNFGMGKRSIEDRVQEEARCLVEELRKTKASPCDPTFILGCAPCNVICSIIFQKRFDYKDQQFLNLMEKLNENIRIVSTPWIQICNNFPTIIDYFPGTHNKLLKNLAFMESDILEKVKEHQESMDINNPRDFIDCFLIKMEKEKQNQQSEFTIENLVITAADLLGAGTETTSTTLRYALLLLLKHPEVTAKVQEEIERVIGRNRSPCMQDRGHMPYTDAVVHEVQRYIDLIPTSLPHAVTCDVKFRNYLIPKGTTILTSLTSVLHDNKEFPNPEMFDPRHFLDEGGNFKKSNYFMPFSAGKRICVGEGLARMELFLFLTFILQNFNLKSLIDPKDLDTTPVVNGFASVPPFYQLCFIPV
Sequence of Cytochrome P450 3A4 (P08684 whole entry): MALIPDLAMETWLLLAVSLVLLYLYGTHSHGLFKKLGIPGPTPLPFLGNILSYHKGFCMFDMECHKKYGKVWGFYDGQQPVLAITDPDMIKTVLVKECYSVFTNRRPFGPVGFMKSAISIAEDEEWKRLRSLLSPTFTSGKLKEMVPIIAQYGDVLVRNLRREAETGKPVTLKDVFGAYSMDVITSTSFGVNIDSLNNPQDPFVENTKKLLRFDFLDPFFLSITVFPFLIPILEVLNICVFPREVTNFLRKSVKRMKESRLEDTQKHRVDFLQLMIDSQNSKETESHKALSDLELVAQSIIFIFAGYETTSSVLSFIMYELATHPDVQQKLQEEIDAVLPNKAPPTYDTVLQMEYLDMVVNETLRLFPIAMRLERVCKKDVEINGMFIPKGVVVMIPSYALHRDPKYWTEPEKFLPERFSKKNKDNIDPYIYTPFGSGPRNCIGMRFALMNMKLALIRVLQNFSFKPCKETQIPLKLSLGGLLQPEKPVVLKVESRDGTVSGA
Sequence of Cytochrome P450 2D6 (P10635 whole entry): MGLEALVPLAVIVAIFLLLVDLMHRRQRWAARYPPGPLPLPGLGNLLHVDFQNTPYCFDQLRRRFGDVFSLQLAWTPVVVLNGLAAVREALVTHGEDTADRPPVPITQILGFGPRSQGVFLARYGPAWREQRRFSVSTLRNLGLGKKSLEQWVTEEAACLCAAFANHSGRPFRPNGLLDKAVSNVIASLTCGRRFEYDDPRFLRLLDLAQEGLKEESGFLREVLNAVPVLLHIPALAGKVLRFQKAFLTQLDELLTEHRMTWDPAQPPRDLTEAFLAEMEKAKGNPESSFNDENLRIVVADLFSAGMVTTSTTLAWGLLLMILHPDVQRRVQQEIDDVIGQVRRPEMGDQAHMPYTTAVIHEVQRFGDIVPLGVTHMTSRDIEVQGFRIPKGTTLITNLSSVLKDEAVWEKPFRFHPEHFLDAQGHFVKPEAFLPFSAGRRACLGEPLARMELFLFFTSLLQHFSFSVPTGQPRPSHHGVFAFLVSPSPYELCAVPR

The first data set deals with Cytochrome P450 2C9 (Homo sapiens, UniProt P11712). Nature of the data set: Inhibition of CYP2C9. It counts as ADME.
Sequence of Cytochrome P450 2C9 (P11712 whole entry): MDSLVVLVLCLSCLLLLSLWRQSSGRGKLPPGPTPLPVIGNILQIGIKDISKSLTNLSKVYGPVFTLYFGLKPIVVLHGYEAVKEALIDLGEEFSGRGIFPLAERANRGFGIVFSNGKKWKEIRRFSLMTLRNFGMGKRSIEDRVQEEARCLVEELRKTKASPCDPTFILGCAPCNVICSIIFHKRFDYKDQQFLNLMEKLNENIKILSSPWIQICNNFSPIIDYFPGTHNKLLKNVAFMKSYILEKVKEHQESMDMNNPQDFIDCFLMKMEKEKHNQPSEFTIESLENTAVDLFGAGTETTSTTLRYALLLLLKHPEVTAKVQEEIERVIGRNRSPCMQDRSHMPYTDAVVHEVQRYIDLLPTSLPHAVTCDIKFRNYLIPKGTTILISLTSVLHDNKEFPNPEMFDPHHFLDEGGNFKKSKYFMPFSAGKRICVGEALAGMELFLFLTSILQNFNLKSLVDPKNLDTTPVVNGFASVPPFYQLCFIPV
For the molecule `Cc1ncsc1C(=O)N(Cc1cc(=O)[nH]c2c(F)c(F)ccc12)c1cccc(Cl)c1`, the EC50 (usually the concentration at which the effect is half-maximal) stood at 22 µM.

Another data set deals with T1, CYP1A2 (Homo sapiens, UniProt P05177).
T1 sequence (P05177 whole entry): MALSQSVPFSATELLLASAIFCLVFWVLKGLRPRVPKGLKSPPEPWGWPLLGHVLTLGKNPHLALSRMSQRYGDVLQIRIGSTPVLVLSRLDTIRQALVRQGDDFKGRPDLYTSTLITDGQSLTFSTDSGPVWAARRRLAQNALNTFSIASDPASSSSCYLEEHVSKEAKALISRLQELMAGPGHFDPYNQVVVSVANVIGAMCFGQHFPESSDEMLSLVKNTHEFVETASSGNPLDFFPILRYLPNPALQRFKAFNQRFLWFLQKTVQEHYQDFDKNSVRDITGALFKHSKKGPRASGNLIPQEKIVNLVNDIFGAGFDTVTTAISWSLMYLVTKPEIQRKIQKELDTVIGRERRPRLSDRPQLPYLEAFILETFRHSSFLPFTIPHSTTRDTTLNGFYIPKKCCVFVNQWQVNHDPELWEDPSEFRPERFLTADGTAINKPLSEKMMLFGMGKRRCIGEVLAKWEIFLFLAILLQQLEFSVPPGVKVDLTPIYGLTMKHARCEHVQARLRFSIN
Nature of the data set: Inhibition of CYP1A2 at 100 uM. In kind it is ADME.
On to `CC(C)C(=O)N(Cc1cc(=O)[nH]c2c(F)cccc12)c1cccc(Cl)c1`, for which the inhibition (commonly how much of the control response was suppressed) at 100 µM was less than 50%.

In turn, `CC1=C(C(=O)N(Cc2cc(=O)[nH]c3c(F)c(F)ccc23)c2cccc(Cl)c2)CNCC1` returned an inhibition at 100 µM of less than 50%.

The next data set deals with CYP2D6 (Homo sapiens, UniProt P10635). Put plainly: Inhibition of CYP2D6 at 100 uM. In kind it is ADME.
Sequence of CYP2D6 (P10635 whole entry): as the sequence (P10635 whole entry) above
As for `CC(C)C(=O)N(Cc1cc(=O)[nH]c2c(F)cccc12)c1cccc(Cl)c1`, the inhibition at 100 µM was less than 50%.

As for `Cc1ncsc1C(=O)N(Cc1cc(=O)[nH]c2c(F)c(F)ccc12)c1cccc(Cl)c1`, the inhibition at 100 µM was less than 50%.

The molecule `CC1=C(C(=O)N(Cc2cc(=O)[nH]c3c(F)c(F)ccc23)c2cccc(Cl)c2)CNCC1` showed an inhibition at 100 µM of less than 50%.

The next data set addresses T2, Nitric oxide synthase 3 (Homo sapiens, UniProt P29474).
T2 sequence (P29474 whole entry): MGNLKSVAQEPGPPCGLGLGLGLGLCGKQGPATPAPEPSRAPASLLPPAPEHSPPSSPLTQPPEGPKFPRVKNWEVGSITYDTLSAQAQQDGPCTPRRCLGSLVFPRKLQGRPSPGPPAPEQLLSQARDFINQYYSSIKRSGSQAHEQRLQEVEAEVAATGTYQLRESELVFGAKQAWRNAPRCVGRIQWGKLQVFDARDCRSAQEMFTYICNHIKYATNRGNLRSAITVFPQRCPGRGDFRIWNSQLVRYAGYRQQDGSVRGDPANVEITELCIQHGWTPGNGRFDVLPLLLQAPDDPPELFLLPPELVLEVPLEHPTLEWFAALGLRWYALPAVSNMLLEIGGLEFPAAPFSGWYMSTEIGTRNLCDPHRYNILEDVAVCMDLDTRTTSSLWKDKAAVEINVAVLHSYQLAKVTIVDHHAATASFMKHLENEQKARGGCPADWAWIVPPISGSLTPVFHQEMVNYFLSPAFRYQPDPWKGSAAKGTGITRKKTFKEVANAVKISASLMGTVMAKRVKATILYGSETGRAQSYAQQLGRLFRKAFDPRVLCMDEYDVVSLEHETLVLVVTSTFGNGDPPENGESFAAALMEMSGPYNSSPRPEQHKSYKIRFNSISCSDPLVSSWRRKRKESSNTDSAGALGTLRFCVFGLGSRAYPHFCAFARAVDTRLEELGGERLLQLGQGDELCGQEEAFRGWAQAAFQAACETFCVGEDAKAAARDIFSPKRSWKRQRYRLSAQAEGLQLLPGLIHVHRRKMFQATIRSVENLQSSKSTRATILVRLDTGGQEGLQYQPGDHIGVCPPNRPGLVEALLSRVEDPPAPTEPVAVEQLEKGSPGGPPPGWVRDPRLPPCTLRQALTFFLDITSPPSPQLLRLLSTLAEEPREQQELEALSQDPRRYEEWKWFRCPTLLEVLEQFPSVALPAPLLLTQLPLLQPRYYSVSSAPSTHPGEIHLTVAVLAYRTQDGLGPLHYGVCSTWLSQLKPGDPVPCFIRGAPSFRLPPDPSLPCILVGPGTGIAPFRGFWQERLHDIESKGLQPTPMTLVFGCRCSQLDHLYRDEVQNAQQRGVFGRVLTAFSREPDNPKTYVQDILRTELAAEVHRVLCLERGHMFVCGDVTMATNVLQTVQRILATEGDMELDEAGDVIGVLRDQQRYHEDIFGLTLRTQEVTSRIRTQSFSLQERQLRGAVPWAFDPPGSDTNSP
Nature of the data set: Inhibition of human eNOS expressed in HEK293 cells assessed as NO production by transient transfection assay. It counts as cell-based. The essentials:
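HEK293 cells grown to ~70% confluence in DMEM/10% FBS with pen/strep, transfected with 15 µg human eNOS plasmid plus Fugene 6 (3:1 µL:µg), 4 h at 37 °C, 10% CO2. Cells replated at 5 × 10⁵/mL, compound added at once, 24 h incubation, then A23187 (83 nM final). After 18 h, NO read by DAN fluorescence.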
On to `CC(C)C(=O)N(Cc1cc(=O)[nH]c2c(F)cccc12)c1cccc(Cl)c1`, for which the EC50 is greater than 100 µM.

For `Cc1ncsc1C(=O)N(Cc1cc(=O)[nH]c2c(F)c(F)ccc12)c1cccc(Cl)c1`, the EC50 is 3 µM.

`CC1=C(C(=O)N(Cc2cc(=O)[nH]c3c(F)c(F)ccc23)c2cccc(Cl)c2)CNCC1`: the EC50 is 2.5 µM.

Another data set deals with Mus musculus. Put plainly: Reduction of plasma nitrate level in LPS-challenged po dosed BALB/c mouse. It counts as functional. In outline:
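Male Balb/c mice were dosed by oral gavage (90% PEG/5% Tween 80/5% PVP + 90% CMC (0.5% w/v)) at t = 0 h, 30 mg/kg for single-dose lines. LPS 10 mg/kg ip in 0.9% NaCl followed immediately. At 6 h, EDTA plasma was taken for nitrate and drug levels. Nitrate reduction is relative to vehicle; ED50 came from full oral dose-response.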
On to `Cc1ncsc1C(=O)N(Cc1cc(=O)[nH]c2c(F)c(F)ccc12)c1cccc(Cl)c1`, for which the ED50 – broadly, the dose that gives a 50% effect, or the effect in half of the subjects – was determined as 13 mg/kg.

Turning to `CC1=C(C(=O)N(Cc2cc(=O)[nH]c3c(F)c(F)ccc23)c2cccc(Cl)c2)CNCC1`, the median effective dose (ED50) came to 16 mg/kg.

The next data set has as its target Cytochrome P450 3A4 (Homo sapiens, UniProt P08684). Put plainly: Inhibition of CYP3A4. In kind it is ADME.
`CC(C)C(=O)N(Cc1cc(=O)[nH]c2c(F)cccc12)c1cccc(Cl)c1` yielded an EC50 of 7.6 µM.

With `Cc1ncsc1C(=O)N(Cc1cc(=O)[nH]c2c(F)c(F)ccc12)c1cccc(Cl)c1`, the EC50 is 4.9 µM.

On to `CC1=C(C(=O)N(Cc2cc(=O)[nH]c3c(F)c(F)ccc23)c2cccc(Cl)c2)CNCC1`, for which a half-maximal response (EC50) required 3.4 µM.

A further data set addresses Cytochrome P450 2D6 (Homo sapiens, UniProt P10635). Put plainly: Inhibition of CYP2D6. In kind it is ADME.
For `CC(C)C(=O)N(Cc1cc(=O)[nH]c2c(F)cccc12)c1cccc(Cl)c1`, the EC50 is greater than 100 µM.

The molecule `Cc1ncsc1C(=O)N(Cc1cc(=O)[nH]c2c(F)c(F)ccc12)c1cccc(Cl)c1` displayed an EC50 greater than 100 µM.

As to `CC1=C(C(=O)N(Cc2cc(=O)[nH]c3c(F)c(F)ccc23)c2cccc(Cl)c2)CNCC1`, the EC50 is greater than 100 µM.

Another data set has as its target Cytochrome P450 2C19 (Homo sapiens, UniProt P33261). Put plainly: Inhibition of CYP2C19. In kind it is ADME.
`CC(C)C(=O)N(Cc1cc(=O)[nH]c2c(F)cccc12)c1cccc(Cl)c1` returned an EC50 of 42 µM.

The molecule `Cc1ncsc1C(=O)N(Cc1cc(=O)[nH]c2c(F)c(F)ccc12)c1cccc(Cl)c1` gave an EC50 of 19 µM.

Molecule `CC1=C(C(=O)N(Cc2cc(=O)[nH]c3c(F)c(F)ccc23)c2cccc(Cl)c2)CNCC1` showed an EC50 of 30 µM.

Source of the values: ChEMBL document CHEMBL1138485, “Discovery of inducible nitric oxide synthase (iNOS) inhibitor development candidate KD7332, part 1: Identification of a novel, potent, and selective series of quinolinone iNOS dimerization inhibitors that are orally active in rodent pain models” (J Med Chem, 2009).
